# Experimental data from ChEMBL document CHEMBL1147003, “Anti-Plasmodium activity of imidazole-dioxolane compounds” (Bioorg Med Chem Lett, 2006).
# What was measured:
# Plasmodium falciparum = test: Antimalarial activity against Plasmodium falciparum; assay type: functional, organism-based
# In short: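 pLDH read-out of P. falciparum growth. Compounds in DMSO (10 mg/mL) serially diluted twofold in duplicate. Non-synchronous culture added at 5% hematocrit, 2% parasitemia. Incubated 72 h at 37 °C under 95% N2/3% CO2/2% O2. Sample of resuspended wells mixed with pLDH assay mixture, absorbance at 540 nm after 1 h. IC50 from non-linear regression, mean ± SD of four independent assays.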
# CHO [1] = test: Selectivity index as IC50 CHO/IC50 Plasmodium falciparum; assay type: functional
# CHO [2] = test: Cytotoxicity against CHO cell line; assay type: functional, cell-based, Cricetulus griseus
# In short: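 CHO cells in RPMI-1640 with 10% FBS, 25 mM HEPES and gentamicin, grown to 50% confluency before compounds added in DMSO. Viability after 24 h by MTT (1 mg/mL), 30 min further incubation, medium removed, DMSO added, absorbance at 540 nm. Run in quadruplicate. IC50 by non-linear regression.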
compound,measurement,setting,value
Cl.Nc1ccc(SC[C@@H]2CO[C@@](CCc3ccc(Cl)cc3)(Cn3ccnc3)O2)cc1,IC50,Plasmodium falciparum; Plasmodium falciparum,1300 nM
same,Ratio IC50,CHO [1],287.7
same,IC50,"CHO [2]; Cricetulus griseus, CHO",374 µM
Cl.Cl.Nc1cccc(SC[C@H]2CO[C@@](CCc3ccc(Cl)cc3)(Cn3ccnc3)O2)c1,IC50,Plasmodium falciparum; Plasmodium falciparum,1200 nM
same,Ratio IC50,CHO [1],7.5
same,IC50,"CHO [2]; Cricetulus griseus, CHO",9 µM
Cl.Clc1ccc(CC[C@@]2(Cn3ccnc3)OC[C@@H](CSc3ccc(Cl)cc3)O2)cc1,IC50,Plasmodium falciparum; Plasmodium falciparum,2500 nM
same,Ratio IC50,CHO [1],1.3
same,IC50,"CHO [2]; Cricetulus griseus, CHO",3.3 µM
COc1ccc(CCC(O)Cn2ccnc2)cc1.Cl (stereo unspecified),IC50,Plasmodium falciparum; Plasmodium falciparum,38000 nM
same,Ratio IC50,CHO [1],3.1
same,IC50,"CHO [2]; Cricetulus griseus, CHO",116 µM
Oc1ccc(SC[C@@H]2CO[C@@](CCc3ccc(Cl)cc3)(Cn3ccnc3)O2)cc1,IC50,Plasmodium falciparum; Plasmodium falciparum,60 nM
same,Ratio IC50,CHO [1],181.6
same,IC50,"CHO [2]; Cricetulus griseus, CHO",10.9 µM
Cl.Nc1cccc(SC[C@H]2CO[C@](CCc3ccc(Cl)cc3)(Cn3ccnc3)O2)c1,IC50,Plasmodium falciparum; Plasmodium falciparum,2500 nM
same,Ratio IC50,CHO [1],3.7
same,IC50,"CHO [2]; Cricetulus griseus, CHO",9.2 µM
Cl.Clc1ccc(CCC2(Cn3ccnc3)SCCS2)cc1,IC50,Plasmodium falciparum; Plasmodium falciparum,2300 nM
same,Ratio IC50,CHO [1],10.9
same,IC50,"CHO [2]; Cricetulus griseus, CHO",25 µM
Cl.O=C(CCc1ccc(Cl)cc1)Cn1ccnc1,IC50,Plasmodium falciparum; Plasmodium falciparum,25000 nM
same,Ratio IC50,CHO [1],6.7
same,IC50,"CHO [2]; Cricetulus griseus, CHO",168 µM
Cc1ccc(S(=O)(=O)OC[C@@H]2CO[C@](CCc3ccc(Cl)cc3)(Cn3ccnc3)O2)cc1,IC50,Plasmodium falciparum,1200 nM
same,Ratio IC50,CHO [1],3.2
same,IC50,CHO [2]; cho,3.8 µM
Cl.Clc1ccc(CCC2(Cn3ccnc3)OCCO2)cc1,IC50,Plasmodium falciparum; Plasmodium falciparum,9000 nM
same,Ratio IC50,CHO [1],9.3
same,IC50,"CHO [2]; Cricetulus griseus, CHO",84 µM
Cl.Oc1ccc(OC[C@@H]2CO[C@@](CCc3ccc(Cl)cc3)(Cn3ccnc3)O2)cc1,IC50,Plasmodium falciparum; Plasmodium falciparum,1100 nM
same,Ratio IC50,CHO [1],0.8
same,IC50,"CHO [2]; Cricetulus griseus, CHO",0.9 µM
C[C@H]1CO[C@](CCc2ccc(Cl)cc2)(Cn2ccnc2)O1.Cl,IC50,Plasmodium falciparum; Plasmodium falciparum,18000 nM
same,Ratio IC50,CHO [1],4.6
same,IC50,"CHO [2]; Cricetulus griseus, CHO",82 µM
C[C@@H]1CO[C@](CCc2ccc(Cl)cc2)(Cn2ccnc2)O1.Cl,IC50,Plasmodium falciparum; Plasmodium falciparum,23000 nM
same,Ratio IC50,CHO [1],4.4
same,IC50,"CHO [2]; Cricetulus griseus, CHO",102 µM
Cc1ccc(S(=O)(=O)OC[C@@H]2CO[C@](CCc3ccc(Cl)cc3)(Cn3ccnc3)O2)cc1.Cl,IC50,Plasmodium falciparum,670 nM
same,Ratio IC50,CHO [1],10.4
same,IC50,CHO [2]; cho,7 µM
Cl.Cl.Nc1ccccc1SC[C@@H]1CO[C@](CCc2ccc(Cl)cc2)(Cn2ccnc2)O1,IC50,Plasmodium falciparum; Plasmodium falciparum,600 nM
same,Ratio IC50,CHO [1],10
same,IC50,"CHO [2]; Cricetulus griseus, CHO",6 µM
COc1ccc(SC[C@@H]2CO[C@@](CCc3ccc(Cl)cc3)(Cn3ccnc3)O2)cc1.Cl,IC50,Plasmodium falciparum; Plasmodium falciparum,3500 nM
same,Ratio IC50,CHO [1],1.1
same,IC50,"CHO [2]; Cricetulus griseus, CHO",3.7 µM
Cl.OC[C@@H]1CO[C@@](CCc2ccc(Cl)cc2)(Cn2ccnc2)O1,IC50,Plasmodium falciparum; Plasmodium falciparum,9000 nM
same,Ratio IC50,CHO [1],25.2
same,IC50,"CHO [2]; Cricetulus griseus, CHO",227 µM
Cl.Nc1ccccc1SC[C@H]1CO[C@](CCc2ccc(Cl)cc2)(Cn2ccnc2)O1,IC50,Plasmodium falciparum; Plasmodium falciparum,3300 nM
same,Ratio IC50,CHO [1],2
same,IC50,"CHO [2]; Cricetulus griseus, CHO",6.6 µM
Cl.Clc1ccc(CC[C@@]2(Cn3ccnc3)OC[C@@H](CSc3ccccc3)O2)cc1,IC50,Plasmodium falciparum; Plasmodium falciparum,3300 nM
same,Ratio IC50,CHO [1],2.1
same,IC50,"CHO [2]; Cricetulus griseus, CHO",7 µM
Cl.Cl.Nc1ccc(SC[C@@H]2CO[C@](CCc3ccc(Cl)cc3)(Cn3ccnc3)O2)cc1 [AZALANSTAT DIHYDROCHLORIDE],IC50,Plasmodium falciparum; Plasmodium falciparum,800 nM
same,Ratio IC50,CHO [1],16.3
same,IC50,"CHO [2]; Cricetulus griseus, CHO",13 µM
Cl.Clc1ccc(CC[C@]2(Cn3ccnc3)OC[C@@H](CSc3ccc4ccccc4c3)O2)cc1,IC50,Plasmodium falciparum; Plasmodium falciparum,1200 nM
same,Ratio IC50,CHO [1],7.5
same,IC50,"CHO [2]; Cricetulus griseus, CHO",9 µM
Cl.Cl.Nc1ccc(SC[C@H]2CO[C@@](CCc3ccc(Cl)cc3)(Cn3ccnc3)O2)cc1,IC50,Plasmodium falciparum; Plasmodium falciparum,2700 nM
same,Ratio IC50,CHO [1],2.2
same,IC50,"CHO [2]; Cricetulus griseus, CHO",6 µM
Cl.Nc1ccc(SC[C@H]2CO[C@](CCc3ccc(Cl)cc3)(Cn3ccnc3)O2)cc1,IC50,Plasmodium falciparum; Plasmodium falciparum,3000 nM
same,Ratio IC50,CHO [1],84.7
same,IC50,"CHO [2]; Cricetulus griseus, CHO",254 µM
Cc1ccc(S(=O)(=O)OC[C@H]2CO[C@@](CCc3ccc(Cl)cc3)(Cn3ccnc3)O2)cc1,IC50,Plasmodium falciparum; Plasmodium falciparum,1900 nM
same,Ratio IC50,CHO [1],3
same,IC50,"CHO [2]; Cricetulus griseus, CHO",5.7 µM
Cc1ccc(S(=O)(=O)OC[C@@H]2CO[C@@](CCc3ccc(Cl)cc3)(Cn3ccnc3)O2)cc1,IC50,Plasmodium falciparum; Plasmodium falciparum,2900 nM
same,Ratio IC50,CHO [1],2.8
same,IC50,"CHO [2]; Cricetulus griseus, CHO",8 µM
Cl.Cl.Clc1ccc(CC[C@@]2(Cn3ccnc3)OC[C@@H](CSc3ccncc3)O2)cc1,IC50,Plasmodium falciparum; Plasmodium falciparum,4900 nM
same,Ratio IC50,CHO [1],5.5
same,IC50,"CHO [2]; Cricetulus griseus, CHO",27 µM
Cl.FC[C@@H]1CO[C@@](CCc2ccc(Cl)cc2)(Cn2ccnc2)O1,IC50,Plasmodium falciparum; Plasmodium falciparum,20000 nM
same,Ratio IC50,CHO [1],1.2
same,IC50,"CHO [2]; Cricetulus griseus, CHO",24 µM
C[C@@H]1CO[C@@](CCc2ccc(Cl)cc2)(Cn2ccnc2)O1.Cl,IC50,Plasmodium falciparum; Plasmodium falciparum,7000 nM
same,Ratio IC50,CHO [1],7.3
same,IC50,"CHO [2]; Cricetulus griseus, CHO",51 µM
CSC[C@@H]1CO[C@@](CCc2ccc(Cl)cc2)(Cn2ccnc2)O1.Cl,IC50,Plasmodium falciparum; Plasmodium falciparum,2100 nM
same,Ratio IC50,CHO [1],4.7
same,IC50,"CHO [2]; Cricetulus griseus, CHO",9.3 µM
C[C@H]1CO[C@@](CCc2ccc(Cl)cc2)(Cn2ccnc2)O1.Cl,IC50,Plasmodium falciparum; Plasmodium falciparum,4100 nM
same,Ratio IC50,CHO [1],9.5
same,IC50,"CHO [2]; Cricetulus griseus, CHO",39 µM
Cl.OC(CCc1ccc(Cl)cc1)Cn1ccnc1 (stereo unspecified),IC50,Plasmodium falciparum; Plasmodium falciparum,70000 nM
same,Ratio IC50,CHO [1],4.5
same,IC50,"CHO [2]; Cricetulus griseus, CHO",314 µM
Cl.Cl.Nc1ccccc1SC[C@H]1CO[C@@](CCc2ccc(Cl)cc2)(Cn2ccnc2)O1,IC50,Plasmodium falciparum; Plasmodium falciparum,2300 nM
same,Ratio IC50,CHO [1],4.8
same,IC50,"CHO [2]; Cricetulus griseus, CHO",11 µM
Cl.Cl.Nc1ccc(OC[C@@H]2CO[C@@](CCc3ccc(Cl)cc3)(Cn3ccnc3)O2)cc1,IC50,Plasmodium falciparum; Plasmodium falciparum,1300 nM
same,Ratio IC50,CHO [1],10.8
same,IC50,"CHO [2]; Cricetulus griseus, CHO",14 µM
Cl.Cl.Nc1ccccc1SC[C@@H]1CO[C@@](CCc2ccc(Cl)cc2)(Cn2ccnc2)O1,IC50,Plasmodium falciparum; Plasmodium falciparum,3900 nM
same,Ratio IC50,CHO [1],4.1
same,IC50,"CHO [2]; Cricetulus griseus, CHO",16 µM
COc1ccc(OC[C@@H]2CO[C@](CCc3ccc(Cl)cc3)(Cn3ccnc3)O2)cc1.Cl,IC50,Plasmodium falciparum; Plasmodium falciparum,800 nM
same,Ratio IC50,CHO [1],18.8
same,IC50,"CHO [2]; Cricetulus griseus, CHO",15 µM
Cc1ccc(S(=O)(=O)OC[C@H]2CO[C@](CCc3ccc(Cl)cc3)(Cn3ccnc3)O2)cc1,IC50,Plasmodium falciparum; Plasmodium falciparum,2800 nM
same,Ratio IC50,CHO [1],4.6
same,IC50,"CHO [2]; Cricetulus griseus, CHO",13 µM
Cl.Nc1cccc(SC[C@@H]2CO[C@@](CCc3ccc(Cl)cc3)(Cn3ccnc3)O2)c1,IC50,Plasmodium falciparum; Plasmodium falciparum,2000 nM
same,Ratio IC50,CHO [1],5
same,IC50,"CHO [2]; Cricetulus griseus, CHO",10 µM
Cl.Fc1ccc(COC(CCc2ccc(Cl)cc2)Cn2ccnc2)cc1 (stereo unspecified),IC50,Plasmodium falciparum; Plasmodium falciparum,800 nM
same,Ratio IC50,CHO [1],6.6
same,IC50,"CHO [2]; Cricetulus griseus, CHO",5.3 µM
Cl.Cl.Nc1cccc(SC[C@@H]2CO[C@](CCc3ccc(Cl)cc3)(Cn3ccnc3)O2)c1,IC50,Plasmodium falciparum; Plasmodium falciparum,300 nM
same,Ratio IC50,CHO [1],60
same,IC50,"CHO [2]; Cricetulus griseus, CHO",18 µM
CCC(COC(C)=O)n1ccnc1 (stereo unspecified),IC50,Plasmodium falciparum; Plasmodium falciparum,8300 nM
same,Ratio IC50,CHO [1],222.7
same,IC50,"CHO [2]; Cricetulus griseus, CHO",1850 µM
C[C@@H]1CO[C@@](CCc2ccccc2)(Cn2ccnc2)O1.Cl,IC50,Plasmodium falciparum; Plasmodium falciparum,340 nM
same,Ratio IC50,CHO [1],2226.7
same,IC50,"CHO [2]; Cricetulus griseus, CHO",668 µM
Cl.Clc1ccc(CC[C@@]2(Cn3ccnc3)OC[C@@H](CSc3ccc(Br)cc3)O2)cc1,IC50,Plasmodium falciparum; Plasmodium falciparum,900 nM
same,Ratio IC50,CHO [1],13.3
same,IC50,"CHO [2]; Cricetulus griseus, CHO",12 µM
